Hits are enriched below; roughly 4.1% of the tested compounds scored in any of these assays.
APP 5'UTR act – APP 5'UTR luciferase reporter activation | AID 1276 | activation, % at 2 µM | SH-SY5Y APP 5'UTR luciferase reporter, luminescence; zero percent = DMSO vehicle wells | actives 1% (n = 190,000);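 active = activation above a set limit, based on mean plus 3 SD of controls, cut at about 140% in these data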
STAT1 act – activators of IFN-gamma induced STAT1 signaling | actives 2.6% (n = 200,000) | NIH 3T3 STAT1-luciferase reporter, luminescence; 100% = IFN-gamma alone, no compound | AID 932 | activation (% of control), % at 5.5 µM;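 active = activation above the screen-wide mean activation plus 3 SD, cut at about 130% in these data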;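 note: raw ratio to IFN-gamma control signal so 100% means no change and 0% no light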
NF-kB expr up – NF-kB expression increase, human neuronal cells. NF-kB reporter expression; hits give high values. AID 1239. fold change at 12.5 µM. actives 1.6% (n = 190,000); in the data active = fold change above about 3.3
FLuc act counter – firefly luciferase counter-screen for stimulation assays | P08659 | ATPlite luciferase biochemical, luminescence, 10 min; 0 = ATP-free wells, 1 = DMSO control | activation factor at 10 µM | 200,000 tested, under 10 active | AID 1027;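 active = luciferase activation factor, scaled between plate controls, of at least 2 with compound at 10 µM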
Target sequence (P08659 whole entry, looked up): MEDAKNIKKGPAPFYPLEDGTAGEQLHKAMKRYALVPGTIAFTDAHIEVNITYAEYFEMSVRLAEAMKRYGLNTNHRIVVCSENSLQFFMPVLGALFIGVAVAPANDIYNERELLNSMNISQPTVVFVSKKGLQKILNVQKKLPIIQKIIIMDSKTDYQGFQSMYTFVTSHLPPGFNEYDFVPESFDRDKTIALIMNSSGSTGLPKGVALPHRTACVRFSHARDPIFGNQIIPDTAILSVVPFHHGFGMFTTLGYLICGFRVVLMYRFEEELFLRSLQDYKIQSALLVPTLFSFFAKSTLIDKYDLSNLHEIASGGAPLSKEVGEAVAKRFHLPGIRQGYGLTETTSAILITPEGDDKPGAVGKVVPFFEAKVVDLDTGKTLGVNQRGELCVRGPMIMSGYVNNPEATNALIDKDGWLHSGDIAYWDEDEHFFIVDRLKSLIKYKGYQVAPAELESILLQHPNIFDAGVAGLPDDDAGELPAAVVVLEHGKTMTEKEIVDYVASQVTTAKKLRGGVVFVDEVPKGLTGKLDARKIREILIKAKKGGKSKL
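Assay system: Luciferase/luciferin detection reagent, cell-free biochemical luciferase assay / Also added: ATP substrate / Schedule: 10 min at ambient temperature / Measured by: luminescence measurement of luciferase light output / Benchmarks: low control with PBS replacing ATP, high control enzyme plus ATP without compound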
FLuc inh counter – Photinus pyralis luciferase inhibition counter-screen; P08659; ATPLite firefly luciferase biochemical luminescence, 10 min; inhibition, % at 10 µM; actives 1.5% (n = 200,000);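 active = inhibition above about 50% when tested at 10 µM, limit read from the data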
STAT1 activ conf – STAT1 activation, confirmation assay | shares compounds with STAT1 act | NIH 3T3 STAT1-luciferase reporter, IFN-gamma potentiation, luminescence; 100% = IFN-gamma EC80 alone, no compound | activation (% of control), % at 5.7 µM | actives 97% (n = 1,200) | AID 1262;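 active = activation above a set limit carried over from the earlier primary STAT1 screen, cut at about 140% in these data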;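 note: simple ratio to median IFN-gamma plus DMSO wells so 0% means no light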
NFkB act – activates NF-kappaB, counter-screen to STAT1 activators; activation (% of control), % at 5.7 µM; AID 1306; actives 43% (n = 1,200); HEK293T NF-kB luciferase reporter, TNF-alpha stimulated, luminescence; 100% = TNF-alpha with vehicle only; shares compounds with STAT1 act;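 active = activation above the mean of solvent-only control wells plus 3 SD, set per campaign, cut at about 130% in these data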;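 note: TNF-alpha given at a submaximal dose yielding about 80% of full reporter signal; values are well signal over median control so 100% means no change and 0% no light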
STAT3 act STAT1c – human STAT3 activation in STAT1 activator counter-screen; shares compounds with STAT1 act; U3A cells STAT3-luciferase reporter, IL-6, luminescence; cells lack STAT1; 100 = IL-6 alone, no compound effect; activation (% of control), % at 5.7 µM; actives 46% (n = 1,200); AID 1316;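 active = activation above the solvent-only control well mean plus 3 SD, set per plate batch, cut at about 110% in these data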;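 note: 0% = no luminescence and 100% = median IL-6 plus DMSO wells; higher means more STAT3 reporter activation so hits are non-selective activators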
The depositor's hits bear a star; / = no result given.

SMILES	APP 5'UTR act	STAT1 act	NF-kB expr up	FLuc act counter	FLuc inh counter	STAT1 activ conf	NFkB act	STAT3 act STAT1c
Cc1cnc(NC(=O)Nc2ccc(Cl)cc2)s1	-28.3	296.5*	25.6*	0.6	44.8	281.6*	138.0*	141.5*
COc1ccc(Nc2nc(-c3cccs3)cs2)c(OC)c1	58.8	163.9*	7.03*	1	1.5	216.5*	139.1*	118.0*
CCn1c(NC(=S)Nc2ccccc2)nc2ccccc21	27.5	113.0	0.9	1	4.9	/	/	/
O=c1cc(-c2ccccc2Cl)oc2ccc([N+](=O)[O-])c(O)c12	-5.7	92.9	1.55	1	2.8	/	/	/
Clc1cccc(-c2cc3nc4c(c(NCc5ccco5)n3n2)CCCC4)c1	130.9	153.6*	1.96	0.9	6.2	241.9*	144.5*	112.8*
CN(c1ccc(O)cc1)c1nc(-c2ccccc2)cs1	242.8*	186.4*	6.87*	0.6	41.1	237.8*	113.5	120.1*
Cn1nnc2cc(C(=O)Nc3ccc4ccccc4c3)ccc21	130.5	154.0*	4.33*	0.8	17.9	241.9*	138.0*	98.3
CC(C)c1ccc(NC(=O)CSc2ncccc2C(=O)Oc2cccc([N+](=O)[O-])c2)cc1	76.2	114.2	0.89	1	1.7	/	/	/
c1ccc(-n2nnc(-c3cccnc3)n2)cc1	17.8	151.6*	2.38	0.8	24.8	164.6*	125.8	102.7
Cc1ccc(C(=O)N2CCc3ccccc32)o1	158.6*	164.7*	1.17	1	3.9	183.5*	126.6	107.1
COc1ccc(S(=O)(=O)Nc2ccccc2OC)cc1NC(=O)CC1CC2CCC1C2 (stereo not drawn)	15.5	101.5	0.61	1	-4.2	/	/	/
OC1CCN(C(=S)Nc2ccc(Oc3ccccc3)cc2)CC1	4.0	103.8	1.13	1	-4.6	/	/	/
CN(C)c1nc(N)nc(CSc2nc3cc(Cl)ccc3o2)n1	10.9	152.2*	2.02	1	-1.7	141.9*	121.7	89.8
O=c1/c(=C/c2ccccn2)sc2nc3ccccc3n12	66.3	183.9*	4.79*	0.2	76.2*	288.9*	138.0*	158.3*
Cc1ccc(SCc2nc(-c3ccccn3)no2)cc1	37.2	125.0	1.7	1	4.4	/	/	/
CCOC(=O)C1=C(CSc2nc3ccccc3s2)NC(=O)NC1c1cccc([N+](=O)[O-])c1 (stereo not drawn)	3.3	96.4	0.94	1	-0.9	/	/	/
CCOC(Cn1cc(C)c(=O)[nH]c1=O)OCC	-15.8	98.3	1.11	1	-4.7	/	/	/
Cn1nnc(NC(=O)c2ccc3ccccc3c2)n1	18.8	100.5	1.4	0.8	24.2	/	/	/
O=C(c1ccccc1)c1ccc(N2CCCC2)cc1	45.6	150.9*	1.94	0.7	27.8	143.3*	115.9	101.3
NC(=O)C1=C[C@H](C2CCCCC2)C[C@H](OCc2ccc(CO)cc2)O1	125.5	171.0*	3.84*	1	-3.4	162.9*	141.7*	163.5*
O=C(NCCc1ccccc1)c1ccccc1NC(=O)C1CC=CCC1C(=O)O (stereo not drawn)	36.5	152.3*	1.79	1	2.4	133.5*	125.1	107.6
C(=N\N(Cc1ccccc1)c1ccccc1)/c1ccco1	6.3	92.5	1.07	1	-2.8	/	/	/
Cc1nc2ccccc2c2nc3ccccc3n12	9.9	114.5	0.78	1	3.1	/	/	/
CC(C)C(=O)OCC(=O)Nc1ccc(N=Nc2ccccc2)cc1	169.7*	151.0*	5.11*	1	-3.1	184.1*	140.1*	116.9*
COc1ccccc1Nc1nc(-c2cccs2)cs1	28.3	170.8*	5.67*	0.9	6.3	202.8*	143.3*	164.6*
SMILES	APP 5'UTR act	STAT1 act	NF-kB expr up	FLuc act counter	FLuc inh counter	STAT1 activ conf	NFkB act	STAT3 act STAT1c
CC(C)c1ccc2c(c1)C1(NN=C(c3ccccc3)S1)C(=O)N2 (stereo not drawn)	132.9	128.7*	1.73	1	2.6	/	/	/
Cc1cc(C(=O)CN2C(=O)c3ccccc3C2=O)c(C)n1Cc1cccs1	93.7	161.0*	0.94	0.4	62.0*	192.7*	107.2	109.5
COc1ccc(/C=C/c2nc3ccccc3n2Cc2ccccc2OC)cc1	178.8*	153.6*	5.62*	0.1	87.5*	166.3*	122.0	113.0*
O=C(NN=C1CCCC1)c1cccs1	87.7	156.0*	1.14	1	-3.6	114.4	109.0	99.9
CSc1n[nH]c(NCc2cccs2)n1	-4.6	102.7	1.33	1	-3.0	/	/	/
OCCCNc1nc(-c2ccc(Cl)cc2)nnc1-c1ccccc1	9.8	106.7	1.18	1	-2.7	/	/	/
COc1ccc(Nc2nc(-c3cccs3)cs2)cc1	105.1	182.1*	2.29	0.6	42.4	213.9*	151.1*	121.9*
COc1cc(/C=C/c2cc(C(=O)O)c3ccccc3n2)cc(OC)c1O	-12.4	100.9	0.94	0.6	38.4	/	/	/
CCc1ccc(C(=O)COC(=O)c2nn(C)c(=O)c3ccccc23)cc1	35.4	100.1	1.07	0.8	21.9	/	/	/
O=C(CC1CCCCC1)Nc1nc2ccccc2s1	133.2	155.0*	3.05	0.9	6.8	184.1*	133.9*	119.7*
COc1c(C)cccc1C(=O)Nc1ccc(N2CCOCC2)c(Cl)c1	154.0*	152.3*	6.07*	0.8	25.0	198.7*	130.9	105.5
CN=C(NC1CCCCC1)c1ccc(Cl)cc1	-4.8	99.7	1.52	1	2.8	/	/	/
O=C(/C=C/c1ccncc1)c1ccc(NC(=O)c2ccccc2F)cc1	-20.6	93.8	0.72	1.1	-6.1	/	/	/
CCN(CC)c1ccc2cc(C(=O)Nc3ccccn3)c(=O)oc2c1	97.0	154.2*	3.58*	0.6	44.6	236.2*	93.3	92.5
CCc1ccc2[nH]c(=O)c(CN(Cc3ccccc3)C(=O)Nc3ccccc3OC)cc2c1	-2.4	99.5	0.44	1	-4.2	/	/	/
COc1ccc(OC)c(Nc2nc(-c3cccs3)cs2)c1	1.0	110.2	1.09	1.1	-9.4	/	/	/
COc1cccc(C(=O)Nc2cc3c(cc2Cl)OCCCO3)c1	135.6*	160.4*	4.34*	0.4	64.7*	175.3*	119.3	97.9
